Measurements taken from ChEMBL document CHEMBL1777756, “Discovery of Novel Benzo[a]phenoxazine SSJ-183 as a Drug Candidate for Malaria” (ACS Med Chem Lett, 2010).

How the values were obtained:
[1] = Selectivity index, ratio of IC50 for rat L6 cells to IC50 for Plasmodium falciparum K1; assay type: toxicity, cell-based; details: read-out: Ratio IC50
How it was run: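 Selectivity index is IC50 against L-6 cells divided by IC50 against chloroquine/pyrimethamine-resistant P. falciparum K1. Each IC50 is the mean of two independent assays.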

[2] = test system: L6; assay: Cytotoxicity against rat L6 cells; assay type: cell-based
How it was run: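 Cytotoxicity was tested against L-6 rat myoblasts, with IC50 determined. Values are the mean of two independent assays.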

[3] = test system: Plasmodium falciparum; assay: Antimalarial activity against chloroquine and pyrimethamine resistant Plasmodium falciparum K1; assay type: functional, organism-based
How it was run: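 IC50 was determined in vitro against the chloroquine- and pyrimethamine-resistant P. falciparum K1 strain. Values are the mean of two independent assays.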

[4] = test system: Plasmodium berghei; assay: Antimalarial activity against Plasmodium berghei NK-65 infected in ICR mouse assessed as inhibition of parasitemia at 100 mg/kg, po administered as single dose on day 1 measured on day 4; assay type: functional
How it was run: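 Compound was formulated at 100 mg/kg in 5% glucose/10% ethanol or in 7% Tween 80/3% ethanol. The suspension was given as a single oral dose on day 1 to female ICR mice infected with P. berghei NK-65. Parasitemia was determined on day 4 after infection. Treated-group mean is expressed as percent difference from the control-group mean.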

[5] = test system: Plasmodium berghei; assay: Antimalarial activity against Plasmodium berghei NK-65 infected in ICR mouse assessed as survival days at 100 mg/kg, po administered as single dose (reference value: 6 days); assay type: functional
How it was run: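 Female ICR mice infected with P. berghei NK-65 received a single oral dose of 100 mg/kg on day 1. The compound was given as a suspension in 5% glucose/10% ethanol or in 7% Tween 80/3% ethanol. Parasitemia was read on day 4 as percent reduction relative to untreated controls, and mean survival days were recorded.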

Row | Structure (SMILES) | selectivity ratio [1] | IC50 [2] | IC50 [3] | inhibition in vivo at 100 mg/kg [4] | MSD [5]
1 | CC[N+](CC)=c1ccc2nc3c(ccc4ccccc43)oc-2c1 | 6.3 | 3820 nM | 606 nM | – | –
2 | CCN(CC)c1ccc2nc3c4ccccc4/c(=N\c4ccc5ccccc5n4)cc-3oc2c1 | 2520 | 67900 nM | 27 nM | 81% | 10.3 days
3 | CCCCN(CCCC)c1ccc2nc3c4ccccc4/c(=N/c4ccncc4)cc-3oc2c1.Cl.Cl | 327 | 63800 nM | 195 nM | 5.6% | 6.3 days
4 | CCN(CC)c1cc(C)c2nc3c4ccccc4/c(=N/c4ccncc4)cc-3oc2c1.Cl.Cl | 481 | 86600 nM | 180 nM | 99.7% | 13 days
5 | CCN(CC)c1ccc2nc3c4ccccc4/c(=N/c4ccccc4)cc-3oc2c1.Cl | 863 | 165000 nM | 191 nM | 0% | 6.3 days
6 | CCN(CC)c1ccc2nc3c4ccc(Br)cc4/c(=N/c4ccccn4)cc-3oc2c1 | > 5010 | > 190000 nM | 38 nM | 12.7% | 6.3 days
7 | CCN(CC)c1ccc2nc3c4ccccc4/c(=N\c4cccnc4)cc-3oc2c1 | 5090 | 117000 nM | 23 nM | 62.7% | 10 days
8 | CCCN(CCC)c1ccc2nc3c4ccccc4/c(=N/c4ccncc4)cc-3oc2c1.Cl.Cl | 1340 | 67100 nM | 50 nM | 15.3% | 6.3 days
9 | c1ccc2/c(=N/c3ccncc3)cc3oc4cc(N5CCOCC5)ccc4nc-3c2c1 | 3340 | 96900 nM | 29 nM | 97.9% | 7.3 days
10 | CN(C)c1ccc2nc3c4ccccc4/c(=N/c4ccncc4)cc-3oc2c1 | 20400 | 165000 nM | 8.1 nM | > 99.9% | 10 days
11 | CCN(CCNS(C)(=O)=O)c1cc(C)c2nc3c4ccccc4/c(=N/c4ccncc4)cc-3oc2c1.Cl.Cl | 887 | 14800 nM | 17 nM | > 99.9% | 15.7 days
12 | CCN(CC)c1ccc2nc3c4ccc(Br)cc4/c(=N/c4ccncc4)cc-3oc2c1 | > 17300 | > 190000 nM | 11 nM | 14.2% | 6.6 days
13 | CCN(CC)c1ccc2nc3c4ccccc4/c(=N/c4cc[n+](Cc5ccccc5)cc4)cc-3oc2c1.[Cl-] | 31 | 750 nM | 24 nM | 39% | 7.3 days
14 | CCN(CC)c1ccc2nc3c4ccccc4/c(=N/c4nc5ccc(OC)cc5s4)cc-3oc2c1 | 1490 | 168000 nM | 112 nM | 11.4% | 6.3 days
15 | CCN(CC)c1ccc2nc3c4ccccc4c(=O)cc-3oc2c1 [NILE RED] | 76 | 65900 nM | 868 nM | 15% | 6.3 days
16 | CCN(CC)c1ccc2nc3c4ccccc4/c(=N\c4ncc(Cl)cc4Cl)cc-3oc2c1 | 2860 | 180000 nM | 63 nM | 14.7% | 6.3 days
17 | CCN(CC)CCCC(C)Nc1ccnc2cc(Cl)ccc12 (stereo not given) [CHLOROQUINE] | – | – | – | > 99.9% | 12.6 days
18 | CCN(CC)c1ccc2nc3c4ccccc4/c(=N/c4ccc(C)cc4)cc-3oc2c1.Cl | 531 | 123000 nM | 232 nM | 0% | 6.3 days
19 | CC[N+](CC)=c1ccc2nc3c(cc(N)c4ccccc43)oc-2c1.[Cl-] [NILE BLUE HYDROCHLORIDE] | 2760 | 43100 nM | 15.6 nM | 15% | 6.6 days
20 | CCN(CC)c1ccc2nc3c4ccccc4/c(=N\c4ccccn4)cc-3oc2c1 | 1050 | 15800 nM | 15 nM | > 99.9% | 8.3 days
21 | CCN(CC)c1ccc2nc3c4ccccc4/c(=N\c4ncccn4)cc-3oc2c1 | 2730 | 13600 nM | 5 nM | 3.3% | 6.3 days
22 | CCN(CC)c1ccc2nc3c4ccccc4/c(=N/c4cc[n+](C)cc4)cc-3oc2c1.[I-] | 174 | 1560 nM | 9 nM | 22% | 6.6 days
